Yeast lifespan up = yeast lifespan extension. 130,000 compounds, 0.68% hits. inhibition of the nicotinamide effect, % at 10 µM. S. cerevisiae growth with nicotinamide, OD615; deaD strain in restrictive glucose medium;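 active means inhibition above a set limit, placed 3 SD over the median of all compounds, cut at about 26% in these data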;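 further: 0% = nicotinamide-treated wells and 100% = cells grown without nicotinamide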
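Assay system: DeaD-strain S. cerevisiae. Medium: CSMM-D glucose medium, restrictive. Reagent: nicotinamide, 1.5 mM, co-present with compound. Compound: 10 µM single point, 0.25% DMSO. Schedule: culture preincubation 4 h, compound exposure 48 h, both 30 °C. Detection: absorbance at 615 nm.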
PostGolgi ctrl = growth of the yeast control strain, post-Golgi counter-screen. 98,000 compounds, 5% hits. inhibition, % at 10 µM. efflux-deficient yeast background strain, growth absorbance A615, 16 h
BB579 growth dn = yeast BB579 growth reduction in restrictive medium; S. cerevisiae BB579 growth, OD615, 48 h; inhibition, % at 10 µM; 140,000 compounds, 0.51% hits;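 active means inhibition above a set limit, 3 SD over the mean compound inhibition, cut at about 44% in these data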
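Test system: DeaD yeast strain BB579 / Buffer or medium: restrictive glucose-based CSMM-D medium / Doses: single 10 µM dose / Schedule: 4 h cell preincubation, 48 h compound exposure, 30 °C humidified / Technique: culture absorbance at 615 nm / Controls: amphotericin B positive control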
PostGolgi yeast = growth inhibition of a yeast mutant, post-Golgi transport screen | post-Golgi transport phenotypic cell assay | inhibition, % at 10 µM | 98,000 compounds, 0.9% hits | AID 739;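 further: yeast cells grown in 1536-well plates; yeast grown about 18 h at 30C before absorbance read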
The depositor's hits bear a star; . = not tested or not shown. The sample as a whole holds a higher share of hits than the screen did. Unless noted, no stated cut-off is given here; in the data, active means inhibition above about 30%; inactive means the rest.

SMILES	Yeast lifespan up	PostGolgi ctrl	BB579 growth dn	PostGolgi yeast
CC1=C(C(=O)OCC(C)C)C(c2ccc(F)cc2)NC(=O)N1 (centres undefined)	9	33*	-25	3
COc1ccc(OCc2nc(N)nc(Nc3ccc(C)cc3)n2)cc1	-18	53*	-39	2
CCN(CC)S(=O)(=O)c1ccc2c(c1)nc(SCC(=O)N1CCOCC1)n2-c1ccccc1OC	-19	-7	-1	1
COc1ccc(NC(=O)C(NC(=O)c2ccc(=O)[nH]c2)c2ccc(OC)cc2)cc1 (centres undefined)	-5	.	-8	.
CCCC(=O)NC(=S)Nc1cccc(Cl)c1N1CCCCC1	2	16	-26	-6
Clc1ccccc1OCc1nc(-c2ccncc2)no1	-11	11	-3	1
COc1ccc(-c2ccc(OC)cc2)cc1	.	.	-30	.
Cc1cc(C(=O)c2ccccc2)c(NC(=O)CN2CCOCC2)s1	0	.	-27	.
CSc1nc(N)nc(SCC(=O)C23CC4CC(CC(C4)C2)C3)c1C#N	-6	60*	-35	12
Cc1ccc(-c2cc(C(=O)Nc3nn[nH]n3)c3ccccc3n2)cc1	-6	3	-84	0
CCN(CC)S(=O)(=O)c1cccc(-c2nnc(SC(C)C#N)n2Cc2ccccc2)c1 (centres undefined)	-6	21	-16	11
Cn1c(SCC(=O)N2c3ccccc3Sc3ccc(Cl)cc32)nnc1-c1ccco1	12	60*	-14	53*
O=C(c1cc(-c2cccs2)on1)N1CCN(C(c2ccccc2)c2ccccc2)CC1	1	4	-42	-13
O=C(c1ccc(Cl)cc1)c1oc2ccccc2c1CS(=O)c1ccccc1 (centres undefined)	18	49*	-8	-4
CCCCc1cc(O)c(CCCC)c(O)c1	-16	42*	-30	-5
O=C1c2ccccc2C(=O)N1OCc1cccc(Cl)c1	-14	2	-42	28
CN(C)CC(C(=O)c1ccccc1)c1ccccc1 (centres undefined)	101*	31*	-38	2
O=C(Nc1nc(-c2ccccc2)c(-c2ccccc2)o1)c1ccc(F)cc1	-26	85*	-6	98*
CCOc1ccccc1CNC(=O)c1cc2oc3ccccc3c2n1CC	-3	31*	6	-7
Cc1ccc(NC(=O)c2ccccc2OCC(=O)c2ccccc2)cc1	-7	8	-44	2
CCOc1ccc(S(=O)(=O)N2CCCC2)cc1	-3	-9	-8	-13
CC(C)Oc1ccc(C2CNC(=O)C2)cc1 (centres undefined)	-2	33*	-12	-5
Cn1cccc1/C=C1\SC(=O)N(c2ccccc2)C1=O	-2	.	-35	.
COc1ccc(-c2nnc(SCC(=O)Nc3cccc(Cl)c3)o2)cc1	-11	-5	-12	-2
COc1ccc(CC(=O)Nc2cccc(-c3nnc(-c4ccco4)o3)c2)cc1	-19	15	-21	14
SMILES	Yeast lifespan up	PostGolgi ctrl	BB579 growth dn	PostGolgi yeast
O=C(CCN1C(=O)c2ccccc2C1=O)N1CCCCCC1	-17	9	-21	3
Cc1ccc(-c2nnc(SCC(=O)NNC(=O)COc3cccc4ccccc34)n2C)cc1	1	.	-5	.
O=C(COC(=O)C12CC3CC(CC(C3)C1)C2)Nc1ccc([N+](=O)[O-])cc1Cl	10	.	-38	.
CCOC(=O)C(=NCCCN(C)C)NNc1ccc(Br)cc1	-10	.	92*	.
O=C1NC(c2ccccc2)=C(c2nc3ccccc3s2)C(c2ccc(F)cc2)N1 (centres undefined)	15	41*	-11	0
Cc1ccc(N(C(=O)CCC(=O)Nc2cc(C)on2)C(C(=O)NC2CCCC2)c2cccs2)cc1 (centres undefined)	-3	36*	-54	0
O=c1[nH]c2ccccc2n1CCC1CCCCC1	4	49*	-30	1
Cc1cc(C)n2c(SCc3ccccc3Cl)nnc2n1	-13	39*	-30	-2
CCn1c(-c2ccccc2Cl)nn(CC(=O)Nc2ccccc2C)c1=S	-4	1	-7	-3
COC(=O)NNC(=O)c1ccc(C)c(Br)c1	5	.	-57	.
O=C1c2cc3ccccc3c(-c3ccccc3)c2C(=O)N1c1ccccn1	9	.	-11	.
COc1ccccc1CO/N=C/c1cccn1-c1nccc(N(C)C)c1C#N	-4	1	-20	2
Cc1nc(SCc2c(F)cccc2Cl)n[nH]1	-14	3	-11	-7
Cc1ccc(/C=N/n2c(COc3ccccc3)n[nH]c2=S)s1	-5	9	-74	1
CCCC(C)NS(=O)(=O)c1ccc(OC)c(C)c1 (centres undefined)	0	11	-30	1
COc1ccc(/C=C(\C#N)C(=O)OCC(=O)Nc2c(C)cccc2C(C)C)cc1	-4	.	-45	.
N=c1c2c(-c3ccccc3)c(-c3ccccc3)n(Cc3ccccc3)c2ncn1CCO	-5	18	-31	23
Cc1ccc(S(=O)(=O)Nc2nc(C)c(NC(=O)Nc3ccc(Cl)cc3Cl)s2)cc1	-17	41*	-30	5
CCNC(=O)CCSc1nnc(-c2ccco2)o1	0	.	-23	.
Cc1ccc(CSc2nc3ccccc3cc2C=O)cc1	30	38*	-11	75*
Cc1nc2c(c(C)c1C#N)C(=O)c1ccccc1-2	-7	.	64*	.
COc1ccccc1-c1cc(C(F)(F)F)n2ncc(S(=O)(=O)c3ccccc3)c2n1	-4	46*	7	-5
O=C(Nc1ccccc1)OCc1cc(-c2ccccc2Cl)on1	-16	33*	-56	2
O=S(=O)(NC1CC2CCC1C2)c1ccc(Br)s1 (centres undefined)	-29	91*	98*	90*
Cc1cc(OC(C)C)c2c(-c3ccccc3)cc(=O)oc2c1	-11	16	-13	-4
Oc1ccc(/C=C/c2nc(-c3ccccc3O)n(-c3ccccc3)n2)cc1	-20	38*	98*	7
CCC(C)NC(=O)CS(=O)Cc1nc(-c2ccccc2C)oc1C (centres undefined)	0	7	47*	-1
CCOC(=O)C1=C(CC)Nc2ccccc2N=C1NC(=O)Nc1ccc(Cl)c(Cl)c1	-25	66*	-14	73*
Cc1cc2n(n1)C(c1sccc1C)Nc1ccccc1-2 (centres undefined)	-15	8	-40	15
COC(=O)c1ccc(Cl)c(NC(=O)CSc2ncn[nH]2)c1	-6	31*	-27	-3
